The source of these data is publication PMC2229322 (The Journal of General Physiology, 1996).

Series [1] in a line: Net charge of ball peptides. The class given is physicochemical. As to conditions: COOH terminal amidated, NH2 terminal positively charged.
In series [2] the test system is NH2-terminal deletion mutant Shaker K+ channel. Particulars: ref Zagotta et al., 1990; cited from earlier work.
In series [3] the test system is 391C Shaker K+ channel with intact N-type inactivation (Sh +). As to the kind of experiment: N-type inactivation of intact. The format is cell-based, Drosophila. As to conditions: for effect of 391C modification on N-type inactivation current: voltage jump -80 to 0 mV, 50 ms, complete modification (Fig. 2). In short, it runs like this: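 Inside-out patches from HEK293 cells expressing channels with intact N-terminus, stepped -80 to 0 mV. Inactivation gate removed by internal trypsin perfusion. Traces normalised to the mean current of the last 20 ms after trypsin. Ag+ 20 nM for 2 min applied; completeness checked by pulsing at 0.25 Hz.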

The target in series [4] is E395C mutant Shaker K+ channel (Drosophila melanogaster, UniProt P08510, C301S/C308S/DEL6-46/E395C/T449V). As to the kind of experiment: Sensitivity of E395C to internal open channel blockers. The format is cell-based. As to conditions: internal open channel blocker.
The subject of the next series is K+ channels. As to the kind of experiment: Test of perfusion change by TEA blockade. The format is cell-based. Particulars: internal TEA; reflects time course of solution change by perfusion system. The essentials: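 Rapid internal solution exchange on excised patches via a computer-controlled solenoid perfusion system. Exchange speed assessed by applying TEA.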

The subject of a further series is Shaker K+ channel. Particulars: intracellular application; ref Choi et al., 1991; cited from earlier work.
Series [5] relates to 391C ShA Shaker K+ channel. As to the kind of experiment: Rate of chemical modification of 391C. The class given is cell-based, Drosophila. As to conditions: MTSET.
For series [6], the system named is 381C ShA Shaker K+ channel. As to the kind of experiment: Chemical modification of 381C. The class given is cell-based, Drosophila. As to conditions: for slope (time constant x [MTSET]) of current reduction: 381C. The essentials:
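Inside-out patches from transfected HEK293 cells; […] to 0 mV from -100 mV holding. Computer-controlled reagent pulses of 1 or 2 s began ~500 ms after step onset; sampled 5 kHz, filtered 1 kHz. Time axis normalised to reagent concentration; current reduction fitted to single exponentials. Frequency runs alternated -100 with 0 or +60 mV, equal time at each.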

The subject of series [7] is cysteine mutants (380-398) of the S4-S5 linker, ShA Shaker K+ channel. As to the kind of experiment: Chemical modification of cysteine mutants of the S4-S5 linker. The class given is cell-based, Drosophila. Particulars: positions with large current reduction. In short, it runs like this:
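Cysteine-substituted channels in inside-out patches from transfected HEK293 cells, pH 7.4 solutions. Thiol reagents applied internally; completeness of modification followed by pulsing at 0.25 Hz. Conditions: MMTS 2 mM, 1 min; Ag+ 20 nM, 2 min; MTSEA 100 µM, 30 s.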

Series [8] deals with 382C ShA Shaker K+ channel. As to the kind of experiment: Chemical modification of 382C. The class given is cell-based, Drosophila. As to conditions: vs 381C, toward more positive voltages (Fig. 7 C and E).

Regarding “MAAVAGLYGLGEDRQHRKKQ [Shaker ball peptide]”, the net charge result in series [1] is given as “+3”. Moreover, in series [2], the “reconstitution of fast inactivation by intracellular application” value is listed as “effectively reconsti- tuted”.
As for `[Ag+]` [Ag+, silver], the “additional effect of 391C modification on tethered ball” value in series [3] (Ag+ 20 nM for 2 min (Fig. 2)) was “additional ef- fect on the association rate”. The “effect of 391C modification on N-type inactivation current” value (“effect … on N-type inactivation current” for short) in series [3] is “increase in the steady- state current level without much change in the peak current”.
On to `CC[N+](CC)(CC)CC` [TEA, tetraethylammonium], for which the “affinity of E395C mutant compared with wild-type channel” value in series [4] is reported as “reduced fourfold”. Also, in the series with K+ channels, the “time constant of TEA blockade observed” value is ~ 10 ms. In addition, the “effect on N-type inactivation” value with Shaker K+ channel is listed as “slows down N-type inactivation”.
For `CC[N+](CC)(CC)CCSS(C)(=O)=O` [MTSTEA, [(2-triethylammonium)ethyl] methanethiosulfonate], in [3], the “effect … on N-type inactivation current” value was “qualitatively similar results”.
On the same count and under the same terms, the same measure for `CSS(C)(=O)=O` [MMTS, Methyl methanethiosulfonate]: “increase in the steady- state current level without much change in the peak current”.
Take `C[N+](C)(C)CCSS(C)(=O)=O` [MTSET, [(2-trimethylammoniuin)ethyl]methanethiosulfonate]: in series [3], the “effect … on N-type inactivation current” value was “parallel increase of the steady state and the peak current”. The “total current after modification of A391C” value in series [5] was “no reduction in the total current”. For the same compound, in series [5] (Fig. 6C), the “voltage dependence of modification rate of 391C” value was “higher at positive voltages”. Further, the “rate of modification of 381C with rapidly switching stimulus” value in series [6] (50 10-ms pulses vs 5 100-ms pulses, -100 to 0 mV) was “about threefold faster”. Moreover, the “slope (time constant x [MTSET]) of current reduction” value in [6] (MTSET, 0 mV (Fig. 7B)) amounted to 0.33 mM·s; in series [6] (MTSET, -120 mV (Fig. 7B)), 2.47 mM·s. Besides, the “current reduction by modification of 381C” value in [6] (MTSET, Fig. 7 A and B) is more than 80%. For the same compound, the “reactivity of positions 389 and 397” value in series [7] is listed as “only very slowly reactive”. Also, the “shift of voltage dependence of gating and modification for 382C” value in [8] is on record as ~ 50 mV.
Turning to `CCCCCCCCCC[N+](CC)(CC)CC` [C10-TEA, de- cyltriethylammonium], the “affinity of E395C mutant compared with wild-type channel” value in [4] was “reduced fourfold”.
Turning to Trypsin, the “effect of removing the inactivation gate” value in series [3] (0.0025% trypsin perfused on inside-out patch (Fig. 2A)) is “larger non-inactivated current level”.
